m-calpain inh: inhibitors of pig calpain II, primary screen, biochemical, fluorogenic peptide substrate, 1536-well. purified calpain II, 30 min. actives 0.37% (n = 220,000). inhibition, % at 16 µM;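 active means inhibition above about 50%, limit read from the data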
FXIa inh: human FXIa protease inhibitors, primary screen, biochemical, 1536-well. purified FXIa, Boc-Glu-Ala-Arg-AMC fluorogenic substrate. Coagulation factor XI (Homo sapiens), P03951. actives 0.14% (n = 220,000). inhibition, % at 5 µM. AID 798, 2007;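 active means inhibition of at least 40%; inactive means inhibition below 40%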;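 further: fluorescence of freed AMC excited at 355 nm; 0% = enzyme without compound and 100% = no enzyme blank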
Target sequence (P03951 19-387 limits assumed): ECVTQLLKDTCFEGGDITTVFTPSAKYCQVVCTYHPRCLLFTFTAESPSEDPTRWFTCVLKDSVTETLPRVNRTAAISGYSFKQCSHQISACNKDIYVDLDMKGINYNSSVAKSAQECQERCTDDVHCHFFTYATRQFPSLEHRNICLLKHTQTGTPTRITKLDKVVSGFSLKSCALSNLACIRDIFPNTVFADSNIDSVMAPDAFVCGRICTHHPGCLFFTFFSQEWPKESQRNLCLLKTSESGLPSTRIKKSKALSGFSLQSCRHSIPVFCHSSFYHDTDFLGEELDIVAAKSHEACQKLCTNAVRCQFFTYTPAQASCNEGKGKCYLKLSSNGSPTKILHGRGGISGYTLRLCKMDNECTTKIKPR
Target sequence (P03951 388-625 limits assumed): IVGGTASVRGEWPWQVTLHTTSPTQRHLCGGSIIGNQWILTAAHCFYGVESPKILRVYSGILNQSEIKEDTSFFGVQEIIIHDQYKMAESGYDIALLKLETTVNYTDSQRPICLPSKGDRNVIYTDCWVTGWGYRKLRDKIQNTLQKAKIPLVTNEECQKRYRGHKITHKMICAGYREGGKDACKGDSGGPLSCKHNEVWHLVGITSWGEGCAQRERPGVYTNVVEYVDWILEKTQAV
FXIIa inh 1536: human FXIIa protease inhibitors, primary screen, biochemical, 1536-well. Coagulation factor XII (Homo sapiens), P00748. purified FXIIa, Boc-QGR-AMC fluorogenic substrate, 2 h. inhibition, % at 5 µM. actives 0.3% (n = 220,000). AID 800, 2007; in the data active means inhibition above about 40%;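 further: 0% = enzyme with no compound and 100% = blank without enzyme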
Thrombin inh: human alpha-thrombin inhibitors, primary screen, counter-screen for coagulation protease inhibitor project, biochemical, 1536-well, fluorogenic AMC substrate; Prothrombin (Homo sapiens), P00734; Boc-VPR-AMC fluorogenic substrate cleavage; inhibition, % at 5 µM; actives 0.26% (n = 220,000);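 active means inhibition at or above 40%; inactive means inhibition below 40%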;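 further: 0% = enzyme with no compound and 100% = wells without enzyme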
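Assay system: human alpha-thrombin enzyme. Reagent: Boc-VPR-AMC substrate, 15 µM final. Compound dosing: one concentration per compound, 5 µM, with 0.2% DMSO. Incubation: room-temperature reaction. Technique: AMC fluorescence, 355/460 nm. Measure: % inhibition relative to enzyme controls and enzyme-free blanks.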
hK5 inh: human KLK5 protease inhibitors, primary screen, biochemical, 1536-well. actives 0.59% (n = 210,000). recombinant hK5, fluorogenic AMC substrate cleavage. Kallikrein-5 (Homo sapiens), Q9Y337. inhibition, % at 5 µM;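 active means inhibition of 40% or more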;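 further: 0% = enzyme controls without compound and 100% = no-enzyme blanks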
The depositor's hits bear a star; x = not tested or not shown. Most compounds without a hit are left out; they make up all but 1.4% or so of the library.

SMILES | m-calpain inh | FXIa inh | FXIIa inh 1536 | Thrombin inh | hK5 inh
CN1CCN(NC(=O)c2ccc(Cl)c(S(=O)(=O)Nc3ccc(Cl)cc3)c2)CC1 | -5 | 2 | 16 | 2 | 0
CC1(C)C(C=C(Cl)Cl)C1C(=O)Nc1ccc([N+](=O)[O-])cc1 (configuration not stated) | 53* | -4 | 3 | -11 | -5
O=C(O)c1ccc(/C=N/NC(=O)c2ccc(F)cc2)cc1 | 0 | -6 | -1 | 68* | -4
COCCN(C(=O)C1CCCC1)c1c(N)n(Cc2ccccc2)c(=O)[nH]c1=O | 11 | -1 | 7 | -10 | 3
COc1ccc([N+](=O)[O-])cc1N/C(=N/S(=O)(=O)c1ccccc1)c1ccccc1 | 33 | -3 | 3 | -4 | -5
Cn1c(N)c(C(=O)COC(=O)C2(c3ccc(Cl)cc3)CCCC2)c(=O)n(C)c1=O | 17 | -7 | 4 | -6 | 1
O=C(NCC(F)(F)F)N1CCOCC1 | -40 | 2 | 14 | 4 | 3
CN(C)c1nc(N)c([N+](=O)[O-])c(NCCO)n1 | 2 | 4 | 7 | -4 | -9
COC(=O)[C@H](CCSC)NS(=O)(=O)c1ccccc1Br | -17 | 1 | 10 | 2 | 2
COc1ccc(COC(=O)NC2CCN(S(=O)(=O)c3ccc(OC)cc3)CC2)cc1 | 11 | 1 | 14 | 2 | -5
O=S(=O)(c1ccc(S(=O)(=O)N2CCCC2)cc1)N1CCCCCC1 | 21 | 19 | 44* | -7 | -14
CC(C)Cn1c(N)c(C(=O)COC(=O)c2ccc(Cl)cc2)c(=O)n(C)c1=O | 81* | -2 | 2 | -8 | -2
CC(OC(=O)c1ccccc1Nc1ccc(SC(F)F)cc1)C(N)=O (configuration not stated) | 68* | 16 | 13 | 9 | 11
O=C(COC(=O)c1ccccc1-c1nc2ccccc2s1)NC1CCS(=O)(=O)C1 (configuration not stated) | -5 | -1 | 9 | -8 | -8
CN(CC(=O)Nn1cnnc1)S(=O)(=O)c1ccc(Br)cc1 | 13 | 5 | 20 | 3 | -3
O=C(COC(=O)c1ccc2ccccc2c1)Nc1ncc(C(F)(F)F)cc1Cl | -60 | 5 | 5 | -5 | -16
N#CCC(=O)c1ccccc1Oc1ccc(Cl)cc1 | 4 | 7 | 15 | -5 | 16
CCOC(=O)c1c2c(c(=S)n(-c3ccccc3)c1N)CCC2 | 51* | 2 | 6 | 3 | -2
CN(C)C(CNC(C(=O)Nc1ccc([N+](=O)[O-])cc1Br)c1ccccc1)c1ccccc1 (configuration not stated) | 53* | -6 | 0 | -9 | -5
COc1cc(/C=C2/C(=O)NN(c3cccc(C)c3)C2=O)ccc1OC(=O)c1ccco1 | -12 | 19 | 12 | 6 | 60*
CCCC/C(O)=N\S(=O)(=O)c1ccc(N=NN(C)C)cc1 | 28 | 10 | 34 | 32 | 70*
COC(=O)c1ccc(C(=O)OC)c(NC(=S)N2CCN(c3ccccn3)CC2)c1 | -4 | 2 | 11 | 2 | 3
CCOC(=O)c1nn(-c2ccc(OCC)cc2)c2nc(-c3ccco3)c(C#N)c(=O)n12 | -109 | 6 | 6 | -3 | -16
Cc1oc(C)c(C(=O)O)c1C(=O)O | 7 | -7 | 2 | -4 | -9
O=C(c1ccccc1)N1CCN(S(=O)(=O)c2ccccc2)CC1 | -19 | 0 | 9 | 0 | 0
SMILES | m-calpain inh | FXIa inh | FXIIa inh 1536 | Thrombin inh | hK5 inh
C=CCSc1nnc(-c2cc3c(-c4ccccc4)nn(C)c3s2)n1C | -30 | 5 | 18 | 16 | 52*
O=C(Oc1cncc(Cl)c1)c1ccco1 | 2 | 84* | 61* | 21 | 42*
Cc1ccc2oc(NC(=O)N3CCOCC3)cc(=O)c2c1 | -84 | 0 | 80* | -1 | 3
COc1ccc(S(=O)(=O)Nc2cc(C)nn2-c2ccccc2)cc1 | -3 | 3 | 23 | 5 | -7
Cc1cccc2sc(NC(=O)c3ccc(NS(=O)(=O)c4cccs4)cc3)nc12 | -30 | -5 | 8 | -11 | -15
Cc1ccccc1-n1nc(C(=O)c2cccs2)cc(-c2nc3ccccc3[nH]2)c1=N | -49 | -1 | 0 | 1 | -77
COc1ccc(Cl)cc1N(CC(=O)NC(C)(C)C)S(=O)(=O)c1ccc(C)c([N+](=O)[O-])c1 | 47 | 12 | 20 | 29 | 45*
Cc1noc(C)c1COC(=O)C(c1ccccc1)c1ccccc1 | 58* | -1 | 10 | -5 | -4
COc1ccc(-c2cc(-c3nnc(COC(=O)CC4CC5CCC4C5)o3)c3ccccc3n2)cc1OC (configuration not stated) | -105 | 17 | 42* | 25 | 24
O=C(N/N=C/c1ccc2c(c1)OCO2)C1COc2ccccc2O1 (configuration not stated) | 22 | -1 | 17 | 6 | 46*
O=S(NC1CCCCC1)C12CC3CC(CC(C3)C1)C2 (configuration not stated) | 28 | 42* | 62* | 3 | -13
COCC1=C(C(=O)OC)C(c2cccs2)n2ncnc2N1 (configuration not stated) | 2 | 0 | 6 | 0 | 0
COC(=O)c1scc(C)c1NC(=O)CC1NCCNC1=O (configuration not stated) | -14 | -1 | 3 | -3 | -3
CC1=C(C(=O)NCc2ccc(Cl)cc2)C2(CCC(C)CC2)OC1=O (configuration not stated) | -5 | -4 | 10 | 0 | -1
c1ccc(OCCn2c(-c3ccco3)nc3ccccc32)cc1 | -8 | 7 | 17 | 5 | 5
COc1ccc(OC)c(/C=N/NC(=O)CCc2ccc(O)c(O)c2)c1 | -413 | -6 | 3 | -10 | -4
O=C(c1ccccc1)n1nc(-c2ccccc2)nc1NCc1ccco1 | -12 | -1 | 10 | 73* | 15
CC(NS(=O)(=O)c1ccc(CCC(=O)NCc2cccnc2)cc1)c1ccccc1 (configuration not stated) | -39 | -3 | 4 | -13 | -25
CC(C)(C)NC(=O)c1cccc(NC(=O)c2ccc(NC(=O)c3ccco3)cc2)c1 | 24 | -8 | 5 | -2 | 0
Cn1nc(C(F)(F)F)c(-c2ccccc2)c1NC(=O)CCC(=O)O | 5 | 27 | 30 | 31 | 43*
CCCCn1nnc(NC(=O)COc2ccc(Cl)c(C)c2)n1 | 21 | 0 | 7 | 10 | 104*
CC(C)(C)c1ccc(C(=O)Nc2ccc(NC(=O)c3ccco3)cc2)cc1 | -152 | 11 | 11 | 0 | 99*
Cc1ccc(NC(=O)c2ccc(CSc3nnnn3C)cc2)cc1 | -27 | -18 | 20 | 0 | -24
O=C(NCc1ccccc1)C1=C[C@@H](c2coc3ccccc3c2=O)C[C@@H](OCCCCO)O1 | 17 | 1 | 14 | 41* | 6
N#Cc1c(NC(=O)c2ccccc2)sc2c1CCC2 | -45 | -3 | 3 | -3 | -21

Screens from PubChem BioAssay.
